The values below come from ChEMBL document CHEMBL1124394, “Synthesis and biological evaluation of 14-alkoxymorphinans. 2. (-)-N-(cyclopropylmethyl)-4,14-dimethoxymorphinan-6-one, a selective mu opioid receptor antagonist” (J Med Chem, 1989).

Values joined by “and” are separate entries in the source; they are usually repeats but may differ in a detail not shown here. Equal values may be shown once.

The target in test [1] is Opioid receptor (Rattus norvegicus, UniProt P33533+P34975+P33535). Briefly: Inhibition of [3H]naloxone binding to opioid receptor in presence of NaCl. It is filed as protein assay. The method in brief:
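Rat (male F1-albino, 140–180 g) whole brain minus cerebellum, homogenised in ice-cold 50 mmol/L Tris-HCl pH 7.4 with NaCl, centrifuged 18000g 10 min and rehomogenised. Nonspecific binding defined with 1 μmol/L levallorphan. Competitor tested at ≥5 concentrations in duplicate, two independent runs. IC50 taken graphically or from a least-squares sigmoid fit.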

Test [2] deals with Mus musculus. The test is described as follows: Percent reduction of analgesia induced by U-50,488 at 15 mg/kg after sc administration was measured in mice. It is filed as functional. The settings on record: route subcutaneous. The method in brief: (§1)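 Mice received the opioid agonist sc (morphine 10 mg/kg or U-50,488 15 mg/kg), then the test compound sc 20 min later in saline (10 mL/kg). Writhing was then induced with acetic acid. Read-out was percent reduction of agonist-induced analgesia.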

Test [3] has as its system Mus musculus. Briefly: Percent reduction of analgesia induced by morphine at 10 mg/kg after sc administration was measured in mice. Format: functional. The conditions noted are these: route subcutaneous. The method in brief:
as §1

Test [4] relates to Oryctolagus cuniculus. Briefly: Percent change of rate in the respiratory activity was measured in rabbit at 0.1 mg/kg dose given intravenously. It is filed as functional. The settings on record: route intravenous. The method in brief:
(§2)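 Rabbits were dosed iv in saline (1.5 mL/kg); 1 N HCl was sometimes added to dissolve the compound. Percent change (±SE) in respiratory volume and rate was recorded.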

The subject of test [5] is Oryctolagus cuniculus. The test is described as follows: Percent change of volume in the respiratory activity was measured in rabbit at the 0.1 mg/kg dose given intravenously. It is filed as functional. The conditions noted are these: route intravenous. The method in brief:
as §2

Test [6] deals with Oryctolagus cuniculus. Briefly: Percent change of rate in the respiratory activity was measured in rabbit at the 0.1 mg/kg dose given intravenously. Format: functional. The settings on record: route intravenous. The procedure, abridged: as §2
For test [7], the system named is Oryctolagus cuniculus. The test is described as follows: Percent change of volume in the respiratory activity was measured in rabbit at the 1 mg/kg dose given intravenously. The settings on record: route intravenous. It is filed as functional. The procedure, abridged: as §2
In test [8] the test system is Oryctolagus cuniculus. Briefly: Percent change of rate in the respiratory activity was measured in rabbit at the 1 mg/kg dose given intravenously. It is filed as functional. The settings on record: route intravenous. The method in brief: as §2
The target in test [9] is Delta-type opioid receptor (Rattus norvegicus) (UniProt P33533). The settings on record: Vas deferens.
Sequence of Delta-type opioid receptor (Rattus norvegicus) (P33533 whole entry): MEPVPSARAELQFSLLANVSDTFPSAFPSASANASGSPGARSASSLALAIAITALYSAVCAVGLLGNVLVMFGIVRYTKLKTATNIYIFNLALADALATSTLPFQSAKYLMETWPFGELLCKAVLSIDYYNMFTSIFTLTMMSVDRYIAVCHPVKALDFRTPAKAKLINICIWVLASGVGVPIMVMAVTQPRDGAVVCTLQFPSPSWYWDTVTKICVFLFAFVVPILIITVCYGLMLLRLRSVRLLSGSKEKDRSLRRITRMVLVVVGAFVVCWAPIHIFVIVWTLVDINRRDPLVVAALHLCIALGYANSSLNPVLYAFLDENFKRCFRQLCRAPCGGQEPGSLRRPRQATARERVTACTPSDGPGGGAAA
In test [10] the target is Kappa-type opioid receptor (Cavia porcellus) (UniProt P41144).
Sequence of Kappa-type opioid receptor (Cavia porcellus) (P41144 whole entry): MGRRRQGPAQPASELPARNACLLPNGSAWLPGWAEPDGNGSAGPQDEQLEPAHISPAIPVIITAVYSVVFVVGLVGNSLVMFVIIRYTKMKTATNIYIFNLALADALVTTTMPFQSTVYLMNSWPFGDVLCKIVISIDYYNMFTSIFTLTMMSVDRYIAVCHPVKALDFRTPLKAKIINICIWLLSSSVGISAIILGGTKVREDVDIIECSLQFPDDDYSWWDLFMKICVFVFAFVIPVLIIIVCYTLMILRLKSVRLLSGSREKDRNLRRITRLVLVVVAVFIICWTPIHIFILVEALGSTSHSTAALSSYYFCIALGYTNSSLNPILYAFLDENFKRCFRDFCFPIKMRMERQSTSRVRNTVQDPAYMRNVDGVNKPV
Test [11] addresses Kappa-type opioid receptor (Mus musculus) (UniProt P33534). The conditions noted are these: Vas deferens.
Test [12] deals with Mu-type opioid receptor (Cavia porcellus) (UniProt P97266).
Sequence of Mu-type opioid receptor (Cavia porcellus) (P97266 whole entry): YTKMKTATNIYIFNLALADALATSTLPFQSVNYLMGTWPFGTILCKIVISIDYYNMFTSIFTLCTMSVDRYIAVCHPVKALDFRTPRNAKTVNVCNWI
Test [13] addresses Mu-type opioid receptor (Rattus norvegicus) (UniProt P33535). The settings on record: Vas deferens.
The target of test [14] is Delta-type opioid receptor (Mus musculus) (UniProt P32300). The conditions noted are these: Vas deferens.
Sequence of Delta-type opioid receptor (Mus musculus) (P32300 whole entry): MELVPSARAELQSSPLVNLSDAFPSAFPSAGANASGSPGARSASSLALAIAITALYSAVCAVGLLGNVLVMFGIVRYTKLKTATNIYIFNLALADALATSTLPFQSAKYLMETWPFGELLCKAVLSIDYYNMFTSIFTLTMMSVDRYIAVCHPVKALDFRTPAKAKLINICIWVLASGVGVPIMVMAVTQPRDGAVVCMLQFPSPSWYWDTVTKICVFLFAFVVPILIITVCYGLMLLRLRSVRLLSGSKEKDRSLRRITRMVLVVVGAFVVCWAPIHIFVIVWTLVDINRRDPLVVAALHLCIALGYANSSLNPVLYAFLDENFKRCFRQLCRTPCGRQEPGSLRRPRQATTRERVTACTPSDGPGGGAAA
In test [15] the target is Mu-type opioid receptor (Mus musculus) (UniProt P42866). The conditions noted are these: Vas deferens.
Sequence of Mu-type opioid receptor (Mus musculus) (P42866 whole entry): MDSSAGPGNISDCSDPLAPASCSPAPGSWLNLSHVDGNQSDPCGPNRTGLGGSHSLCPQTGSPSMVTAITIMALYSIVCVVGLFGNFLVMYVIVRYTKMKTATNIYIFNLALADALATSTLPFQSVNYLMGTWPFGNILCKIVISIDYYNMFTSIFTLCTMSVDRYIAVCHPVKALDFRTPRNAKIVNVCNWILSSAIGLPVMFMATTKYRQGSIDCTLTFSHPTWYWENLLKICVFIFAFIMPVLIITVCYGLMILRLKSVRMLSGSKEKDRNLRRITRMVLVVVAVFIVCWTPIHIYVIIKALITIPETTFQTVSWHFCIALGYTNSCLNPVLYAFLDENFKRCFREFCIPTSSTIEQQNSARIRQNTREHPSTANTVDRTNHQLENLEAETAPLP

Sequence of Mu-type opioid receptor (Rattus norvegicus) (P33535 whole entry): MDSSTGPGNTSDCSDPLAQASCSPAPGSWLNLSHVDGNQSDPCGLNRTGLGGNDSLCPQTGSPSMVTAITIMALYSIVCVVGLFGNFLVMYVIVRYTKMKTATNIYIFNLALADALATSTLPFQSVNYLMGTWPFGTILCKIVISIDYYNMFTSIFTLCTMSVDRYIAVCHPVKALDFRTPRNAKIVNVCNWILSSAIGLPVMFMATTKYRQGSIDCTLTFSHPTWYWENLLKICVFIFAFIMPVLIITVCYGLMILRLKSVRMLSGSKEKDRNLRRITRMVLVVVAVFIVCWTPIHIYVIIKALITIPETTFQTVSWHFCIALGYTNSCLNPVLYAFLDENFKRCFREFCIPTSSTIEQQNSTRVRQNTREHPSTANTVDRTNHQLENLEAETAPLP
Sequence of Kappa-type opioid receptor (Mus musculus) (P33534 whole entry): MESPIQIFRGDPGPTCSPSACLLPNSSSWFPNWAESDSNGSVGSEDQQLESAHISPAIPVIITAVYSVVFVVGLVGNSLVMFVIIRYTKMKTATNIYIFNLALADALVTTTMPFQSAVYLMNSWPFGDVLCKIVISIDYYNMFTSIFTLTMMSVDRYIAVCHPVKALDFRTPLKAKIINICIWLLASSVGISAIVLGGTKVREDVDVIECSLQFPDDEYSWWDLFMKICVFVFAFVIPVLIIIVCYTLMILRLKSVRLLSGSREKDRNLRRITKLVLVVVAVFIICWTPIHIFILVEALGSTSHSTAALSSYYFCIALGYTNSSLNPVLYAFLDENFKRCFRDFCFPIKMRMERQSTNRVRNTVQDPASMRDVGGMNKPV

With `C=CCN1CC[C@]23CCCC[C@H]2[C@H]1Cc1ccc(O)cc13` [LEVALLORPHAN], in test [1], the IC50 was 1.1 nM and 0.54 nM.
For the compound `O=C1CC[C@@]2(O)[C@H]3Cc4ccc(O)c5c4[C@@]2(CCN3CC2CC2)[C@H]1O5` [NALTREXONE], the figures for the Reduction in test [2] and in test [3] were 19% and 94%, respectively. For the same compound, the Rate change in [4] was 7.5%.
Take `C=CCN1CC[C@]23c4c5ccc(O)c4O[C@H]2C(=O)CC[C@@]3(O)[C@H]1C5` [NALOXONE]: the Reduction in [2] was 83%; in [3], 87%. Moreover, in test [5], the Volume change is 23%. Also, the Rate change in test [6] is given as 7.3%.
For `COc1cccc2c1[C@]13CCN(CC4CC4)[C@H](C2)[C@]1(OC)CCC(=O)C3` [CYPRODIME], in [7], the Volume change was determined as 21%. The Rate change in [8] is reported as -6.9%. The Ke in [9] came to 4.56 µM; in [10], 1160 nM; in test [11] it was 1550 nM; in test [12], 31 nM; in test [13] it was 61.6 nM; in [14], 6.11 µM. In addition, in test [15], the Ke amounted to 55.4 nM.

As a reminder, the IC50 is the concentration that inhibits the measured activity by half.
